The nature of data set [1]: Effective concentration against Huh 7 cells. The format is functional, cell-based, Homo sapiens. The essentials:
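HCV subgenomic replicon cells with luciferase readout, seeded at 6000 cells/well, compound added right after seeding, 48 h incubation. Cells then lysed and luciferase activity in lysate measured. Replicon RNA reduction inferred from the luciferase drop; EC50 is the concentration giving 50% reduction of viral replication.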

The nature of data set [2]: Cytotoxicity determined in Huh 7 cells. It is filed as cell-based. The settings on record: human. The essentials:
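Huh7 cells; viability read by colorimetric MTT assay. CC50 taken as the concentration that cuts cell viability by 50%.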

For `Nc1ncnc2c1ncn2[C@@H]1O[C@H](CCP(=O)(O)O)[C@@H](O)[C@H]1O`, a half-maximal effect in data set [1] (EC50) was put at 200 µM. Also, the CC50 – broadly, the concentration giving 50% cytotoxicity – in data set [2] is greater than 300 µM.
As to `CC(C)(C)C(=O)SCCOP(=O)(CC[C@H]1O[C@@H](n2cnc3c(N)ncnc32)[C@](C)(O)[C@@H]1O)OCCSC(=O)C(C)(C)C`, the EC50 (usually the concentration that produces a half-maximal response) in data set [1] stood at 25 µM. The molecule further had a CC50 in data set [2] of 30 µM.
The matching figures for `Nc1ncnc2c1ncn2[C@@H]1O[C@H](OCP(=O)(O)O)[C@@H](O)[C@H]1O`: 65 µM and greater than 300 µM.
For `Nc1ncnc2c1ncn2[C@@H]1C[C@H](OCP(=O)(O)O)[C@@H](O)[C@H]1O` the same measures were 30 µM and 300 µM.
The molecule `C[C@@]1(O)[C@H](O)[C@@H](CCP(=O)(O)O)O[C@H]1n1cnc2c(N)ncnc21` showed a 50% effective concentration (EC50) in data set [1] of 35 µM. Moreover, the 50% cytotoxic concentration (CC50) in data set [2] is greater than 300 µM.
